Measurements from ChEMBL document CHEMBL1649084, “Novel trisubstituted benzimidazoles, targeting Mtb FtsZ, as a new class of antitubercular agents” (J Med Chem, 2011).
≈ marks a conversion by molar mass, not a printed value.

Assays:
[1] = test system: Mycobacterium tuberculosis; test: Antimycobacterial activity against Mycobacterium tuberculosis H37Rv after 24 hrs by microplate Alamar Blue assay; type: functional
Summary of the method: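 MIC99 by microplate Alamar Blue: DMSO stocks serially diluted 2-fold in 96-well plates; Mtb grown in 7H9 + 10% OADC + 0.05% Tween-80, used at mid-log phase, added to OD600 0.005; 6 days at 37 °C, then AlamarBlue added and a further 24 h at 37 °C; read by colour change; triplicate.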

[2] = test system: Vero; test: Cytotoxicity against african green monkey Vero cells after 3 days by Alamar Blue assay; type: cell-based; conditions: chlorocebus sabaeus, 72 h
[3] = test system: Mycobacterium tuberculosis; test: Antimycobacterial activity against Mycobacterium tuberculosis H37Rv NHN382 after 24 hrs by microplate Alamar Blue assay; type: functional
[4] = test system: Mycobacterium tuberculosis; test: Antimycobacterial activity against Mycobacterium tuberculosis H37Rv W210 after 24 hrs by microplate Alamar Blue assay; type: functional
[5] = biological target: T1, Cell division protein FtsZ (Mycobacterium tuberculosis, UniProt P9WN95); test: (§1) Inhibition of Mycobacterium tuberculosis FtsZ polymerization
T1 sequence (P9WN95 whole entry): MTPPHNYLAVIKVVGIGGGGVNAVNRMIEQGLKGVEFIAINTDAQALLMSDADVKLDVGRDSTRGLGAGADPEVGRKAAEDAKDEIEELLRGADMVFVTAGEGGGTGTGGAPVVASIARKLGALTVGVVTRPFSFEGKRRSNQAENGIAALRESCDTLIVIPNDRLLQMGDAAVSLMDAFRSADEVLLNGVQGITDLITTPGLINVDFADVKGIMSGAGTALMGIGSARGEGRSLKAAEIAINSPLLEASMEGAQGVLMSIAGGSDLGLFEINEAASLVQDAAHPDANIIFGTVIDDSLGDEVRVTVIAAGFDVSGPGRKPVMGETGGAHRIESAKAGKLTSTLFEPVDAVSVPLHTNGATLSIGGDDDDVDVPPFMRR
Summary of the method: (§2)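 90° light scattering at 30 °C, excitation/emission 400 nm. Inhibitor at various concentrations preincubated in 50 mM MES, 5 mM MgCl2, 50 mM KCl, pH 6.5 to baseline. Mtb FtsZ (15 μM) then added; polymerization started with 5 mM GTP (20 μL into 1,000 μL final); monitored 30-60 min. DMSO-matched controls.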

[6] = biological target: T2, Cell division protein FtsZ (Mycobacterium tuberculosis) (UniProt P9WN95); test: as §1; summary of the method: as §2
T2 sequence (whole entry): T1 sequence (P9WN95 whole entry)

Compound | MIC99 [1] [µM] | Cytotoxic concentration [2] [µM] | MIC99 [3] [µM] | MIC99 [4] [µM] | also measured
CCN(CC)c1cc2[nH]c(C3CCCCC3)nc2cc1NC(=O)c1ccc(OC)cc1 | 7.4 (≈ 3.11 µg/mL) | > 400 |  |  | 
O=C(Nc1cc2nc(C3CCCCC3)[nH]c2cc1N1CCCC1)OCc1ccccc1 |  | > 200 | 3.7 (≈ 1.55 µg/mL) | 3.7 (≈ 1.55 µg/mL) | 
CCCCOC(=O)Nc1cc2nc(C3CCCCC3)[nH]c2cc1N(CC)CC |  | > 400 |  | 4 (≈ 1.55 µg/mL) | MIC99 ([3]; Mycobacterium tuberculosis, H37Rv NHN382, 24 h, read-out: MIC99): 2 µM (≈ 0.773 µg/mL); IC50 [5]: 7.69 µM
CCN(CC)c1cc2[nH]c(C3CCCCC3)nc2cc1NC(=O)c1ccc(Cl)cc1 | 14.1 (≈ 5.99 µg/mL) | > 400 |  |  | 
CCOC(=O)Nc1cc(NC(C)=O)c2[nH]c(-c3ccccc3)nc2c1 |  | > 200 | 2.3 (≈ 0.778 µg/mL) |  | MIC99 ([4]; Mycobacterium tuberculosis, H37Rv W210, 24 h, read-out: MIC99): 4.6 µM (≈ 1.56 µg/mL)
CCN(CC)c1cc2[nH]c(C3CCCCC3)nc2cc1NC(=O)c1ccccc1 | 7.9 (≈ 3.09 µg/mL) | > 400 |  |  | Activity [6]: Dose-dependent effect; IC50 [5]: 6.21 µM
CCN(CC)c1cc2[nH]c(C3CCCCC3)nc2cc1NC(=O)c1ccc(C)cc1 | 15.1 (≈ 6.11 µg/mL) | > 400 |  |  | 
CCCCOC(=O)Nc1cc2nc(C3CCCCC3)[nH]c2cc1N1CCCC1 |  | > 200 | 1 (≈ 0.385 µg/mL) | 1 (≈ 0.385 µg/mL) | 
CCN(CC)c1cc2[nH]c(C3CCCCC3)nc2cc1NC(=O)OCc1ccccc1 | 3.8 (≈ 1.6 µg/mL) | > 400 |  |  | 
CCCOC(=O)Nc1cc2nc(C3CCCCC3)[nH]c2cc1N(CC)CC | 4.3 (≈ 1.6 µg/mL) | > 400 |  |  | 
C=CCCOC(=O)Nc1cc2nc(C3CCCCC3)[nH]c2cc1N(CC)CC |  | > 400 | 4.2 (≈ 1.62 µg/mL) | 4.2 (≈ 1.62 µg/mL) | 
